Assay results reported in ChEMBL document CHEMBL4145575, “ent-Kaurane Diterpenoids with Neuroprotective Properties from Corn Silk ( Zea mays)” (2018).
Calls of active or inactive are those of the source. The calls are words filed in the database; no cut-off is given here.

Experiments:
SH-SY5Y [1] = test: Neuroprotective activity against H2O2-induced cell death in human SH-SY5Y cells assessed as increase in cell viability at 100 uM relative to control; assay type: functional
Method in brief: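 SH-SY5Y cells exposed to H2O2, with or without test compound; viability read by MTT assay and compared with the H2O2-only model group. Trolox served as positive control. Cell viability given as means ± SEM.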

SH-SY5Y [2] = test: Neuroprotective activity against H2O2-induced cell death in human SH-SY5Y cells assessed as increase in cell viability up to 100 uM; assay type: functional, cell-based
Method in brief: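 SH-SY5Y cells were injured with H2O2, with test compounds up to 100 μM. Viability was read by MTT assay and compared with the H2O2 model group. Trolox served as positive control. Data were reported as means ± SEM.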

SH-SY5Y [3] = test: Neuroprotective activity against H2O2-induced apoptosis in human SH-SY5Y cells assessed as necrotic cells at 50 uM pretreated for 1 hr followed by H2O2-stimulation after 4 hrs by Annexin-V-FITC/propidium iodide staining based flow cytometry (reference value: 2.63%); assay type: functional
SH-SY5Y [4] = test: Neuroprotective activity against H2O2-induced apoptosis in human SH-SY5Y cells assessed as necrotic cells at 100 uM pretreated for 1 hr followed by H2O2-stimulation after 4 hrs by Annexin-V-FITC/propidium iodide staining based flow cytometry (reference value: 2.63%); assay type: functional
SH-SY5Y [5] = test: Neuroprotective activity against H2O2-induced apoptosis in human SH-SY5Y cells assessed as necrotic cells at 25 uM pretreated for 1 hr followed by H2O2-stimulation after 4 hrs by Annexin-V-FITC/propidium iodide staining based flow cytometry (reference value: 2.63%); assay type: functional
SH-SY5Y [6] = test: Neuroprotective activity against H2O2-induced morphological changes in human SH-SY5Y cells assessed as reduction in cell shrinkage after 4 hrs by phase contrast microscopic analysis; assay type: functional, cell-based
Method in brief: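 Cells were exposed to H2O2 (200 μM) for 4 h, in the presence or absence of compound at 25, 50 or 100 μM. Cell shrinkage and other morphology were viewed by phase contrast microscopy and compared with untreated control and H2O2-only cells.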

SH-SY5Y [7] = test: Neuroprotective activity against H2O2-induced apoptosis in human SH-SY5Y cells assessed as late apoptotic cells at 50 uM pretreated for 1 hr followed by H2O2-stimulation after 4 hrs by Annexin-V-FITC/propidium iodide staining based flow cytometry (reference value: 15%); assay type: functional
SH-SY5Y [8] = test: Neuroprotective activity against H2O2-induced apoptosis in human SH-SY5Y cells assessed as reduction in nuclear fragmentation at 25 to 100 uM after 4 hrs by Hoechst 33258 staining based fluorescence microscopic analysis; assay type: functional, cell-based
Method in brief: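 SH-SY5Y cells were incubated with H2O2 (200 μM) for 4 h, with or without compound at 25, 50 or 100 μM. Nuclei were stained with the DNA dye Hoechst 33258. Chromatin condensation and fragmented nuclei were scored by fluorescence microscopy against untreated control and H2O2-only cells.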

SH-SY5Y [9] = test: Neuroprotective activity against H2O2-induced apoptosis in human SH-SY5Y cells assessed as early apoptotic cells at 25 uM pretreated for 1 hr followed by H2O2-stimulation after 4 hrs by Annexin-V-FITC/propidium iodide staining based flow cytometry (reference value: 6.4%); assay type: functional
SH-SY5Y [10] = test: Neuroprotective activity against H2O2-induced apoptosis in human SH-SY5Y cells assessed as viable cells at 50 uM pretreated for 1 hr followed by H2O2-stimulation after 4 hrs by Annexin-V-FITC/propidium iodide staining based flow cytometry (reference value: 76%); assay type: functional; conditions: read-out: Activity
SH-SY5Y [11] = test: Neuroprotective activity against H2O2-induced apoptosis in human SH-SY5Y cells assessed as late apoptotic cells at 100 uM pretreated for 1 hr followed by H2O2-stimulation after 4 hrs by Annexin-V-FITC/propidium iodide staining based flow cytometry (reference value: 15%); assay type: functional
SH-SY5Y [12] = test: Neuroprotective activity against H2O2-induced apoptosis in human SH-SY5Y cells assessed as late apoptotic cells at 25 uM pretreated for 1 hr followed by H2O2-stimulation after 4 hrs by Annexin-V-FITC/propidium iodide staining based flow cytometry (reference value: 15%); assay type: functional
SH-SY5Y [13] = test: Neuroprotective activity against H2O2-induced apoptosis in human SH-SY5Y cells assessed as viable cells at 100 uM pretreated for 1 hr followed by H2O2-stimulation after 4 hrs by Annexin-V-FITC/propidium iodide staining based flow cytometry (reference value: 76%); assay type: functional; conditions: read-out: Activity
SH-SY5Y [14] = test: Neuroprotective activity against H2O2-induced apoptosis in human SH-SY5Y cells assessed as early apoptotic cells at 50 uM pretreated for 1 hr followed by H2O2-stimulation after 4 hrs by Annexin-V-FITC/propidium iodide staining based flow cytometry (reference value: 6.4%); assay type: functional
SH-SY5Y [15] = test: Neuroprotective activity against H2O2-induced apoptosis in human SH-SY5Y cells assessed as early apoptotic cells at 100 uM pretreated for 1 hr followed by H2O2-stimulation after 4 hrs by Annexin-V-FITC/propidium iodide staining based flow cytometry (reference value: 6.4%); assay type: functional
SH-SY5Y [16] = test: Neuroprotective activity against H2O2-induced apoptosis in human SH-SY5Y cells assessed as viable cells at 25 uM pretreated for 1 hr followed by H2O2-stimulation after 4 hrs by Annexin-V-FITC/propidium iodide staining based flow cytometry (reference value: 76%); assay type: functional; conditions: read-out: Activity

SMILES	Activity (SH-SY5Y [1])	Activity (SH-SY5Y [2])	further results
C[C@@]1(O)[C@H](O)CC[C@@]2(C)[C@@H]3CC[C@@H]4C[C@@]3(CC[C@H]12)C[C@@H]4C(=O)O	>10%	–	–
C[C@@]12C[C@H](O)C[C@@](C)(C(=O)O)[C@H]1CC[C@@]13C[C@@H](CC[C@H]12)[C@@H](C(=O)O)C3	–	inactive	–
C[C@@]12CCC[C@@](C)(C=O)[C@H]1CC[C@@]13C=C(C(=O)O)[C@@H](C1)[C@@H](O)C[C@H]32	>10%	–	–
CC1(C)[C@H](O)[C@@H](O)C[C@]2(C)[C@@H]1CC[C@]13C=C(C(=O)O)[C@H](CC[C@H]12)C3	>10%	–	–
C[C@@]1(O)[C@H](O)CC[C@@]2(C)[C@@H]3CC[C@@H]4C[C@]3(C=C4C(=O)O)CC[C@H]12	–	inactive	–
C[C@@]1(CO)CC(=O)C[C@]2(C)[C@@H]1CC[C@@]13C[C@@H](CC[C@H]12)[C@@H](C(=O)O)C3	>10%	–	–
COC(=O)[C@]1(C)C[C@@H](O)C[C@@]2(C)[C@@H]3CC[C@@H]4C[C@@]3(CC[C@@H]21)C[C@@H]4C(=O)O	–	inactive	–
COC(=O)[C@]1(C)CC[C@H](O)[C@@]2(C)[C@@H]3CC[C@@H]4C[C@]3(C=C4C(=O)O)CC[C@@H]21	–	inactive	–
C[C@@]1(CO)C[C@@H](O)C[C@]2(C)[C@@H]1CC[C@@]13C[C@@H](CC[C@H]12)[C@@H](C(=O)O)C3	–	inactive	–
C[C@@]12C[C@H](O)C[C@@](C)(C=O)[C@H]1CC[C@]13C=C(C(=O)O)[C@H](CC[C@H]12)C3	–	inactive	–
C[C@@]1(CO)C[C@@H](O)C[C@]2(C)[C@@H]1CC[C@]13C=C(C(=O)O)[C@H](CC[C@H]12)C3	–	inactive	–
C[C@@]12CCC[C@@](C)(O)[C@H]1CC[C@]13C=C(C(=O)O)[C@H](CC[C@H]12)C3	>10%	–	Activity (SH-SY5Y [3]): 0.727%; Activity (SH-SY5Y [4]): 1.44%; Activity (SH-SY5Y [5]): 1.29%; Activity (SH-SY5Y [6]): Dose-dependent effect; Activity (SH-SY5Y [7]): 5.34%; Activity (SH-SY5Y [8]): Active; Activity (SH-SY5Y [9]): 3.23%; viability at 50 µM (SH-SY5Y [10]): 90%; Activity (SH-SY5Y [11]): 5.94%; Activity (SH-SY5Y [12]): 9.28%; viability at 100 µM (SH-SY5Y [13]): 90%; Activity (SH-SY5Y [14]): 3.93%; Activity (SH-SY5Y [15]): 2.58%; viability at 25 µM (SH-SY5Y [16]): 86.2%
COC(=O)[C@]1(C)C[C@@H](O)C[C@@]2(C)[C@@H]3CC[C@@H]4C[C@]3(C=C4C(=O)O)CC[C@@H]21	–	inactive	–
C[C@@]12CCC[C@@](C)(C(=O)O)[C@H]1CC[C@@]13C[C@@H](CC[C@H]12)[C@](O)(CO)C3	–	inactive	–
C[C@@]12CCC[C@@](C)(C(=O)O)[C@H]1CC[C@]13C=C(C(=O)O)[C@H](CC[C@H]12)C3	–	inactive	–
